Measured values reported in ChEMBL document CHEMBL4346654 (Eur J Med Chem, 2019).
Converted amounts (≈) assume the structure as drawn.

Columns and labels:
Assay type in all cases: functional
Staphylococcus aureus [1] = assay: Antibacterial activity against MLS-resistant Staphylococcus aureus PU 20 expressing constitutive ermC gene assessed as reduction in microbial growth by CLSI based two-fold broth dilution method
Streptococcus pyogenes [2] = assay: Antibacterial activity against MLS-resistant Streptococcus pyogenes 01-968 expressing inducible ermB gene assessed as reduction in microbial growth by CLSI based two-fold broth dilution method
Streptococcus pneumoniae [3] = assay: Selectivity ratio of MBC to MIC for Streptococcus pneumoniae 07P390 expressing constitutive ermB gene
Outline: (§1)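 Isolates were identified by 16S rDNA sequencing. MIC was determined by CLSI-recommended two-fold broth dilution. For MBC, samples from 1–8 fold MIC were transferred to culture medium and subcultured for 24 h without antibiotic.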

Staphylococcus aureus [4] = assay: Bactericidal activity against MLS/methicillin-resistant Staphylococcus aureus PU 32 expressing inducible ermA gene pretreated followed by subculture in absence of compound measured after 24 hrs
Outline: (§2)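 MBC assay. Following MIC determination by CLSI standard two-fold broth dilution, samples at 1–8 fold MIC were transferred to fresh culture medium. They were subcultured for 24 h without antibiotic. Isolates were identified by 16S rDNA sequencing. S. aureus ATCC 29213 was used as a control strain.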

Streptococcus pneumoniae [5] = assay: Antibacterial activity against erythromycin-susceptible Streptococcus pneumoniae ATCC49619 assessed as reduction in microbial growth by CLSI based two-fold broth dilution method
Haemophilus influenzae [6] = assay: Antibacterial activity against azithromycin-susceptible Haemophilus influenzae ATCC 49247 assessed as reduction in microbial growth by CLSI based two-fold broth dilution method
Staphylococcus aureus [7] = assay: Selectivity ratio of MBC to MIC for MLS/methicillin-resistant Staphylococcus aureus PU 32 expressing inducible ermA gene
Outline: (§3)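 MBC/MIC ratio. MIC was measured by CLSI standard two-fold broth dilution. MBC was measured by transferring samples at 1–8 fold MIC to culture medium and subculturing for 24 h without antibiotic. Isolates were identified by 16S rDNA sequencing.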

Streptococcus pyogenes [8] = assay: Bactericidal activity against MLS-resistant Streptococcus pyogenes 01-968 expressing inducible ermB gene pretreated followed by subculture in absence of compound measured after 24 hrs; outline: as §2
Streptococcus pneumoniae [9] = assay: Selectivity ratio of MBC to MIC for penicillin-susceptible Streptococcus pneumoniae PU 09 expressing mef gene; outline: as §1
Streptococcus pneumoniae [10] = assay: Bactericidal activity against erythromycin-susceptible Streptococcus pneumoniae ATCC49619 pretreated followed by subculture in absence of compound measured after 24 hrs; outline: as §1
Streptococcus pneumoniae [11] = assay: Antibacterial activity against penicillin-susceptible Streptococcus pneumoniae PU 09 expressing mef gene assessed as reduction in microbial growth by CLSI based two-fold broth dilution method
Streptococcus pneumoniae [12] = assay: Bactericidal activity against penicillin-susceptible Streptococcus pneumoniae PU 09 expressing mef gene pretreated followed by subculture in absence of compound measured after 24 hrs; outline: as §1
Streptococcus pyogenes [13] = assay: Selectivity ratio of MBC to MIC for MLS-resistant Streptococcus pyogenes 01-968 expressing inducible ermB gene; outline: as §3
Streptococcus pneumoniae [14] = assay: Bactericidal activity against Streptococcus pneumoniae 07P390 expressing constitutive ermB gene pretreated followed by subculture in absence of compound measured after 24 hrs; outline: as §1
Haemophilus influenzae [15] = assay: Selectivity ratio of MBC to MIC for azithromycin-susceptible Haemophilus influenzae ATCC 49247; outline: as §1
Streptococcus pneumoniae [16] = assay: Selectivity ratio of MBC to MIC for erythromycin-susceptible Streptococcus pneumoniae ATCC49619; outline: as §1
Haemophilus influenzae [17] = assay: Bactericidal activity against azithromycin-susceptible Haemophilus influenzae ATCC 49247 pretreated followed by subculture in absence of compound measured after 24 hrs; outline: as §1
Staphylococcus aureus [18] = assay: Antibacterial activity against MLS-resistant Staphylococcus aureus PU 32 expressing inducible ermA gene assessed as reduction in microbial growth by CLSI based two-fold broth dilution method
Streptococcus pneumoniae [19] = assay: Antibacterial activity against Streptococcus pneumoniae 07P390 expressing constitutive ermB gene assessed as reduction in microbial growth by CLSI based two-fold broth dilution method
Staphylococcus aureus [20] = assay: Bactericidal activity against MLS-resistant Staphylococcus aureus PU 20 expressing constitutive ermC gene pretreated followed by subculture in absence of compound measured after 24 hrs; outline: as §2

Row | Compound | MIC (Staphylococcus aureus [1]) [mg/L] | MIC (Streptococcus pyogenes [2]) [mg/L] | Selectivity ratio (Streptococcus pneumoniae [3]) | MBC (Staphylococcus aureus [4]) [mg/L] | MIC (Streptococcus pneumoniae [5]) [mg/L] | MIC (Haemophilus influenzae [6]) [mg/L] | Selectivity ratio (Staphylococcus aureus [7]) | MBC (Streptococcus pyogenes [8]) [mg/L] | Selectivity ratio (Streptococcus pneumoniae [9]) | MBC (Streptococcus pneumoniae [10]) [mg/L] | MIC (Streptococcus pneumoniae [11]) [mg/L] | MBC (Streptococcus pneumoniae [12]) [mg/L] | Selectivity ratio (Streptococcus pyogenes [13]) | MBC (Streptococcus pneumoniae [14]) [mg/L] | Selectivity ratio (Haemophilus influenzae [15]) | Selectivity ratio (Streptococcus pneumoniae [16]) | MBC (Haemophilus influenzae [17]) [mg/L] | MIC (Staphylococcus aureus [18]) [mg/L] | MIC (Streptococcus pneumoniae [19]) [mg/L] | MBC (Staphylococcus aureus [20]) [mg/L]
1 | CC[C@H]1OC(=O)[C@@](C)(F)C(=O)[C@H](C)[C@@H](O[C@@H]2O[C@H](C)C[C@H](N(C)C)[C@H]2O)[C@](C)(OC/C=C/c2ccc3ncc(C(=O)O)cc3c2)C[C@@H](C)/C(=N\OC)[C@H](C)[C@H]2OC(=O)O[C@@]21C | > 256 | ≤ 0.008 | 8 | 0.5 (≈ 0.583 µM) | 0.031 | 4 | 8 | > 0.062 | 2 | 0.062 (≈ 0.0723 µM) | 8 | 16 (≈ 18.6 µM) | >8 | 4 (≈ 4.66 µM) | 2 | 2 | 8 (≈ 9.32 µM) | 0.062 | 0.5 | –
2 | CC[C@H]1OC(=O)[C@@](C)(F)C(=O)[C@H](C)[C@@H](O[C@@H]2O[C@H](C)C[C@H](N(C)C)[C@H]2O)[C@](C)(OC/C=C/c2cncc(C(N)=O)c2)C[C@@H](C)/C(=N\OC)[C@H](C)[C@H]2OC(=O)O[C@@]21C | > 256 | 0.031 | 8 | > 1 | 0.062 | 4 | >8 | > 0.25 | 4 | 0.125 (≈ 0.155 µM) | 2 | 8 (≈ 9.91 µM) | >8 | 4 (≈ 4.96 µM) | 2 | 2 | 8 (≈ 9.91 µM) | 0.125 | 0.5 | –
3 | CC[C@H]1OC(=O)[C@@](C)(F)C(=O)[C@H](C)[C@@H](O[C@@H]2O[C@H](C)C[C@H](N(C)C)[C@H]2O)[C@](C)(OC/C=C/c2ccc3[nH]ccc(=O)c3c2)C[C@@H](C)/C(=N\OC)[C@H](C)[C@H]2OC(=O)O[C@@]21C | 256 | 0.125 | 4 | 8 (≈ 9.64 µM) | 0.062 | 8 | 8 | 1 (≈ 1.2 µM) | 2 | 0.062 (≈ 0.0747 µM) | 2 | 4 (≈ 4.82 µM) | 8 | 1 (≈ 1.2 µM) | 2 | 1 | 16 (≈ 19.3 µM) | 1 | 0.25 | > 256
4 | CC[C@H]1OC(=O)[C@@](C)(F)C(=O)[C@H](C)[C@@H](O[C@@H]2O[C@H](C)C[C@H](N(C)C)[C@H]2O)[C@](C)(OC)C[C@@H](C)/C(=N\OC/C=C/c2cncc(O)c2)[C@H](C)[C@H]2OC(=O)O[C@@]21C | 256 | 0.062 | – | > 2 | 0.125 | 16 | >8 | > 0.5 | 2 | 0.5 (≈ 0.641 µM) | 2 | 4 (≈ 5.13 µM) | >8 | > 32 | 1 | 4 | 16 (≈ 20.5 µM) | 0.25 | 32 | > 256
5 | CC[C@H]1OC(=O)[C@@](C)(F)C(=O)[C@H](C)[C@@H](O[C@@H]2O[C@H](C)C[C@H](N(C)C)[C@H]2O)[C@](C)(OC)C[C@@H](C)/C(=N\OCC#Cc2cncc(C(=O)NC)c2)[C@H](C)[C@H]2OC(=O)O[C@@]21C | 256 | 0.062 | – | > 4 | 0.125 | 8 | >8 | > 0.5 | 1 | 0.25 (≈ 0.305 µM) | 1 | 1 (≈ 1.22 µM) | >8 | > 32 | 2 | 2 | 16 (≈ 19.5 µM) | 0.5 | 32 | > 256
6 | CC[C@H]1OC(=O)[C@@](C)(F)C(=O)[C@H](C)[C@@H](O[C@@H]2O[C@H](C)C[C@H](N(C)C)[C@H]2O)[C@](C)(OC/C=C/c2ccc3[nH]cc(C(=O)O)c(=O)c3c2)C[C@@H](C)/C(=N\OC)[C@H](C)[C@H]2OC(=O)O[C@@]21C | > 256 | 0.031 | 8 | 2 (≈ 2.29 µM) | 0.062 | 8 | 4 | 0.062 (≈ 0.0709 µM) | 2 | 0.062 (≈ 0.0709 µM) | 2 | 4 (≈ 4.58 µM) | 2 | 4 (≈ 4.58 µM) | 2 | 1 | 16 (≈ 18.3 µM) | 0.5 | 0.5 | –
7 | CC[C@H]1OC(=O)[C@@](C)(F)C(=O)[C@H](C)[C@@H](O[C@@H]2O[C@H](C)C[C@H](N(C)C)[C@H]2O)[C@](C)(OC)C[C@@H](C)/C(=N\OC/C=C/c2ccc3[nH]ccc(=O)c3c2)[C@H](C)[C@H]2OC(=O)O[C@@]21C | 256 | 0.062 | 2 | > 8 | 0.125 | 16 | >8 | > 0.5 | 2 | 0.5 (≈ 0.602 µM) | 4 | 8 (≈ 9.64 µM) | >8 | 32 (≈ 38.6 µM) | 2 | 4 | 32 (≈ 38.6 µM) | 1 | 16 | > 256
8 | CC[C@H]1OC(=O)[C@@](C)(F)C(=O)[C@H](C)[C@@H](O[C@@H]2O[C@H](C)C[C@H](N(C)C)[C@H]2O)[C@](C)(OC)C[C@@H](C)/C(=N\OC/C=C/c2cncc(C(N)=O)c2)[C@H](C)[C@H]2OC(=O)O[C@@]21C | 256 | 0.062 | – | > 2 | 0.031 | 8 | >8 | > 0.5 | 2 | 0.031 (≈ 0.0384 µM) | 0.5 | 1 (≈ 1.24 µM) | >8 | > 32 | 2 | 1 | 16 (≈ 19.8 µM) | 0.25 | 32 | > 256
9 | CC[C@H]1OC(=O)[C@@](C)(F)C(=O)[C@H](C)[C@@H](O[C@@H]2O[C@H](C)C[C@H](N(C)C)[C@H]2O)[C@](C)(OC)C[C@@H](C)/C(=N\OCC#Cc2ccc3[nH]ccc(=O)c3c2)[C@H](C)[C@H]2OC(=O)O[C@@]21C | 256 | ≤ 0.008 | 2 | 8 (≈ 9.66 µM) | 0.062 | 16 | 8 | > 0.062 | 1 | 0.125 (≈ 0.151 µM) | 4 | 4 (≈ 4.83 µM) | >8 | 32 (≈ 38.6 µM) | 1 | 2 | 16 (≈ 19.3 µM) | 1 | 16 | > 256
10 | CC[C@H]1OC(=O)[C@@](C)(F)C(=O)[C@H](C)[C@@H](O[C@@H]2O[C@H](C)C[C@H](N(C)C)[C@H]2O)[C@](C)(OC/C=C/c2cncc(C(=O)O)c2)C[C@@H](C)/C(=N\OC)[C@H](C)[C@H]2OC(=O)O[C@@]21C | > 256 | 0.125 | 4 | > 16 | 0.25 | 8 | >8 | > 1 | – | 0.5 (≈ 0.619 µM) | 32 | > 32 | >8 | 4 (≈ 4.95 µM) | 1 | 2 | 8 (≈ 9.9 µM) | 2 | 1 | –
